Results from different studies.
Protocols differ between the studies behind these lines.
Target: Homeodomain-interacting protein kinase 1 (HIPK1, Homo sapiens, UniProt Q86Z02)

`CCC(=O)N[C@H]1CC[C@@H](C(=O)N(C)c2ccc(-c3nc4ccccc4o3)cc2)C1` gave a remaining binding of 80% (cell-free assay; competition with immobilised ligand; 1 µM).
With `Cc1sc(C(=O)NC2COC2)cc1-n1cc(NC(=O)Nc2c(F)cccc2Cl)cn1` the remaining activity was 116% (enzyme activity; inhibitor; 10 µM).
`CC/C(=N\NC(=O)NCc1cccc(O)c1)c1ccc(O)c(C)c1O` gave an inhibition of 6.3% (enzyme activity; inhibitor; 0.1 µM).
The inhibition of `CNC(=O)c1cc(Oc2ccc(NC(=O)Nc3ccc(Cl)c(C(F)(F)F)c3)cc2)ccn1` is reported as 14% (enzyme activity; inhibitor; 0.3 µM).
With `COc1cc2nccc(Oc3ccc(NC(=O)c4c5n(n(-c6ccc(F)cc6)c4=O)CCCC5)cc3)c2cc1OC` the inhibition was 12% (enzyme activity; inhibitor; 0.1 µM).
For `CN1CC(Oc2cnc(C#N)cc2-c2ccn3nc(NC(=O)C4CC4)cc3c2)C1`, the inhibition was -3% (enzyme activity; inhibitor; 1 µM).
With `Cc1cc(NC(=O)c2cccc3cc(-c4cccc5[nH]nc(N)c45)ccc23)ccc1F` the activity vs control was 95% (enzyme activity; inhibitor; 0.1 µM).
For `O=C(O)c1ccc2c(c1)nc(NCCc1ccccc1)c1ccncc12`, the remaining activity was 12% (enzyme activity; inhibitor; radiometric; 1 µM).
For `CC1=C(C#N)C(c2ccc3c(c2)c(NC(=O)c2ccccc2C)nn3C)C(C#N)=C(C)N1`, the remaining binding was 71% (cell-free assay; competition with immobilised ligand; 1 µM).
`COc1cccc(Nc2nc3cc(C(=O)O)ccc3c3cnccc23)c1` has a remaining activity of 11% (enzyme activity; inhibitor; radiometric; 1 µM).
The remaining signal of `O=C1Nc2ccc(Cl)cc2C1=Cc1cc(Cl)c(O)c(Cl)c1` is reported as 102% (cell-free assay; 0.5 µM).
`CS(=O)(=O)c1cc(C2(NC(=O)c3cncc4c3cnn4-c3ccc(F)cc3)CC2)ccn1` has a remaining binding of 92% (cell-free assay; competition with immobilised ligand; 1 µM).
`O=C(O)c1ccc2c(c1)nc(NCCc1cccc(Cl)c1)c1ncncc12` gave a remaining activity of 35% (enzyme activity; inhibitor; radiometric; 1 µM).
`O=C(NCc1ncc(C(F)(F)F)cc1Cl)c1ccc2c(c1)C1(CCS(=O)(=O)CC1)[C@@H](C1CC1)N2S(=O)(=O)c1ccc(F)cc1` has a remaining binding of 70% (cell-free assay; competition with immobilised ligand; 1 µM).
`Cc1ccc(Nc2nccc(N(C)c3ccc4c(C)n(C)nc4c3)n2)cc1S(N)(=O)=O` has an inhibition of 21% (enzyme activity; inhibitor; 10 µM).
`N#Cc1cccc(Nc2nc3cc(C(=O)O)ccc3c3cncnc23)c1` gave a remaining activity of 17% (enzyme activity; inhibitor; radiometric; 1 µM).
With `CN([C@@H]1CCc2c(CC(=O)O)c3cc(S(C)(=O)=O)ccc3n2C1)S(=O)(=O)c1ccc(F)cc1` the remaining binding was 77% (cell-free assay; competition with immobilised ligand; 1 µM).
For `O=C(O)c1ccc2c(c1)nc(NCCc1ccccc1)c1ncncc12`, the remaining activity was 18% (enzyme activity; inhibitor; radiometric; 1 µM).
For `COCCOc1nc(-c2ccc(Cl)nc2)nc2c1CN(C(=O)c1ncn3ccccc13)CC2`, the remaining binding was 90% (cell-free assay; competition with immobilised ligand; 0.1 µM).
For `O=C(O)c1ccc2c(c1)nc(NCc1ccccc1)c1ccncc12`, the remaining activity was 76% (enzyme activity; inhibitor; radiometric; 1 µM).
`COc1cc(/C=C/C(=O)CC(=O)/C=C/c2ccc(O)c(OC)c2)ccc1O` has an activity vs control of 44% (enzyme activity; inhibitor; 1 µM).
The inhibition of `COc1cc2ncnc(Nc3ccc(Oc4ccccc4)cc3C)c2cc1OC` is reported as 1% (enzyme activity; inhibitor; 1 µM).
The inhibition of `CCN(CC)CCNC(=O)c1c(C)[nH]c(/C=C2\C(=O)Nc3ccc(F)cc32)c1C` is reported as 26% (enzyme activity; inhibitor; 0.3 µM).
With `O=C(O)c1ccc2c(c1)nc(Nc1ccc(F)c(Cl)c1)c1ncncc12` the remaining activity was 6% (enzyme activity; inhibitor; radiometric; 1 µM).
The remaining binding of `CO[C@@H](C)c1c(Nc2ccc([C@@H](N(C)C(=O)C3CCS(=O)(=O)CC3)C(F)(F)F)cc2)cnc2cc(Cl)nn12` is reported as 56% (cell-free assay; competition with immobilised ligand; 1 µM).
The activity vs control of `FC(F)(F)Oc1cccc(-c2cnc3ccc(-c4ccncc4)nn23)c1` is reported as 29% (enzyme activity; inhibitor; radiometric; 1 µM).
With `Cc1nccc(COC(=O)N2C[C@@H]3[C@@H](CNC(=O)c4ccc5[nH]nnc5c4)[C@@H]3C2)n1` the remaining binding was 82% (cell-free assay; competition with immobilised ligand; 1 µM).
`Nc1ncnc2occ(-c3ccc(NC(=O)Nc4cc(C(F)(F)F)ccc4F)cc3)c12` has a remaining signal of 0.1% (cell-free assay; inhibitor; 20 µM).
`O=C(O)c1ccc2c(c1)nc(NCCc1cccc(F)c1)c1ccncc12` gave a remaining activity of 13% (enzyme activity; inhibitor; radiometric; 1 µM).
With `N#CCCc1ccc2c(c1)-c1[nH]c3ccc([N+](=O)[O-])cc3c1CC(=O)N2` the remaining signal was 97.9% (cell-free assay; 0.5 µM).
